# Apaf-1 act – activators of human Apaf-1 apoptosome, primary screen, biochemical, DEVD-Rh110 fluorescence, uHTS; activity change, negative = activation, % at 20 µM; Apaf-1 apoptosome caspase-3 activation; hits give low values; hit rate 0.31% among 330,000;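 active = activity change at or below -40% at 20 µM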
# Target sequence (O14727 whole entry, looked up): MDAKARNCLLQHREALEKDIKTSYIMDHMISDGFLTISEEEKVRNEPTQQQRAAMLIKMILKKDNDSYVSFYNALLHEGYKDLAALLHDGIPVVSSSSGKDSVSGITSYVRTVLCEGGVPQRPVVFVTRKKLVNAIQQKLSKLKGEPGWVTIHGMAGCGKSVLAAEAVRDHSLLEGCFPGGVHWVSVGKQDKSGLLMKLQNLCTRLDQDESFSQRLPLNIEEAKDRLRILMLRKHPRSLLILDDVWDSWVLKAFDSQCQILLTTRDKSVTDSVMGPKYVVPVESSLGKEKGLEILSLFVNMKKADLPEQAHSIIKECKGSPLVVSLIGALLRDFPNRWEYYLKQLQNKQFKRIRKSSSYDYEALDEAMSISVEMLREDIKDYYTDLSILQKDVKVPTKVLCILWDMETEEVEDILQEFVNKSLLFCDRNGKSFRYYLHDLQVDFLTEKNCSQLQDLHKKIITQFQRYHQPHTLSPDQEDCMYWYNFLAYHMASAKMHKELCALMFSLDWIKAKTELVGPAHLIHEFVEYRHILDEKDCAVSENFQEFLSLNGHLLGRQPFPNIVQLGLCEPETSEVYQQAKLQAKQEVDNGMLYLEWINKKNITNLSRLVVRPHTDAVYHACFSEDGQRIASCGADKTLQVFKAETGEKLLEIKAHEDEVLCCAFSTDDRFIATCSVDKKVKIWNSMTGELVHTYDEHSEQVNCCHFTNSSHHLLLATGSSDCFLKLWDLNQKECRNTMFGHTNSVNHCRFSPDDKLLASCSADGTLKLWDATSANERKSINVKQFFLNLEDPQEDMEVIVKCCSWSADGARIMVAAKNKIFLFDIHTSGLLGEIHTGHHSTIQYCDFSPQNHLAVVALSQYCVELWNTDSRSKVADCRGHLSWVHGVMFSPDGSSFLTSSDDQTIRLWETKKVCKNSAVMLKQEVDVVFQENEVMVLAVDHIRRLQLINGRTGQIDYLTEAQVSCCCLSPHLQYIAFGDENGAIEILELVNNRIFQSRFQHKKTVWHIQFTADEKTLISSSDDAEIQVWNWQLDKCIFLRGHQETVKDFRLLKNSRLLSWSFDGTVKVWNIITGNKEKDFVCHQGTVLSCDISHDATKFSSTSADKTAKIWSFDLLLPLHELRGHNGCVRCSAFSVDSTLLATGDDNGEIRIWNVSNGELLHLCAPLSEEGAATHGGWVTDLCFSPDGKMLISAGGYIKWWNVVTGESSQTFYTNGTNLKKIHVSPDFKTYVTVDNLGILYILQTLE
#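 system = biochemical Apaf-1 apoptosome reconstitution | buffer or medium = 20 mM HEPES pH 7.5 with CHAPS, BSA | also added = dATP and cytochrome c as apoptosome triggers, (Z-DEVD)2-Rh110 substrate | incubation = 30 min compound preincubation and 50 min reaction, both room temperature | measured by = fluorescence, 540 nm emission, 480 nm excitation | read-out basis = Caspase-3 cleavage activity downstream of Apaf-1 activation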
# Rh110 act interf – Rh110 fluorescence interference by putative Apaf-1 activators, confirmation, artefact control for Apaf-1 activator project, biochemical, 20 µM. 980 tested, under 10 active. shares compounds with Apaf-1 act. fluorescence interference (activity change), % at 20 µM, hits read low. quenched caspase reaction, Ex480/Em540;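 active = mean activity change at or below -40% when tested at 20 µM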
# Apaf-1 act conf2 – Apaf-1 activators, single-dose retest, confirmation, biochemical, fluorescence, DEVD-Rh110, 20 µM; shares compounds with Apaf-1 act; reconstituted apoptosome caspase-3 activity; hits give low values; activity change, negative = activation, % at 20 µM; hit rate 5% among 980; AID 504617, 2011;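 active = mean activity change at or below -40%, meaning activation of 40% or more, at 20 µM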
# Active calls of the source: *; . = no result given. The list is a sample of the results.
SMILES,Apaf-1 act,Rh110 act interf,Apaf-1 act conf2
O=C1C(Nc2cccc(O)c2)=C(N2CCCCC2)C(=O)c2ccccc21,88,.,.
COC(=O)Cn1cnc2c(cnn2-c2ccccc2)c1=O,-197*,1,7
COCCn1c(N)c(C#N)c2nc3ccccc3nc21,52,.,.
CC[C@H](C)[C@@H]1NC(=O)[C@H]([C@@H](C)CC)NC(=O)[C@@H](CC(C)C)NC(=O)[C@H](Cc2ccccc2)NC(=O)[C@H](Cc2ccccc2)NC(=O)[C@@H]2CCCN2C(=O)[C@@H]2CCCN2C(=O)[C@H](C(C)C)NC(=O)[C@H](CC(C)C)NC1=O,54,.,.
CCOc1ccc(Cc2nnc(SCC(=O)Nc3ccc(C(C)=O)cc3)[nH]c2=O)cc1,-416*,8,22
FC(F)(F)c1ccc(CN2C[C@@H]3C(c4ccc(Cl)nc4)C4(c5cccnc5)CC3(C4)[C@H]2c2ccccc2)cc1 (some centres undefined),42,.,.
COC(=O)CCC(=O)OC1(C)C(=O)C2=CN(C(CO)CO)C(c3ccc(OC)cc3)=CC2=C(Br)C1=O (centres undefined),81,.,.
CN(CCO)C(=O)c1c(NC(=O)c2ccccc2)sc2c1CCCC2,-362*,12,18
CNC[C@H](Cc1ccccc1)NC[C@@H](Cc1cccc2ccccc12)NCCc1ccc(C)cc1,48,.,.
C=CCN1C=C2C(=O)C(C)(OC(=O)CCC(=O)OC)C(=O)C=C2C=C1C1CC1 (centres undefined),43,.,.
C#CCOCCOCCOCCNc1nc(N2CCN(C(=O)CCCCCCCCCCNC(=O)[C@@H](CCC(=O)O)n3cc(CCCCCN)nn3)CC2)nc(N2CCN(C(=O)CCCCCCCCCCNC(=O)[C@H]([C@@H](C)CC)n3cc(CCCCCN)nn3)CC2)n1,61,.,.
Cc1cccc(Oc2nc(-c3ccccn3)nc3ccccc23)c1,-553*,12,12
C=CCN(CC=C)C(=S)Nc1ccc2nsnc2c1,96,.,.
CCN1CCN(CCCNC(=O)c2ccc(/C=C3/Oc4ccccc4N(Cc4cccc(C)c4)C3=O)cc2)CC1,47,.,.
CN(Cc1ccc(F)cc1)Cc1nc(CCc2ccccc2)no1,-143*,1,10
O=C(O)/C=C/C(=O)c1ccc(O)cc1,-83*,-1,0
COc1ccc(NC(=O)c2cc(-c3ccncc3)nc3ccc(Br)cc23)cc1OC,45,.,.
C=CCNC(=O)c1c(N)n(-c2cccc(S(N)(=O)=O)c2)c2nc3ccccc3nc12,61,.,.
NC(=O)CSc1ncc(-c2ccc([N+](=O)[O-])cc2)[nH]1,-244*,15,8
Oc1ccc(N=Cc2ccc(O)c(O)c2)cc1,75,.,.
CCCc1[nH]nc2c1C(c1ccc(OC)c(CSC3=NCCS3)c1)C(C#N)=C(N)O2 (centres undefined),41,.,.
Oc1ccc(/C=N\Nc2cc(N3CCOCC3)nc(N3CCOCC3)n2)c(O)c1,85,.,.
NC1=NC[C@H](Cc2ccc(O)cc2)N1CCCCC1CCCCC1,53,.,.
COc1cc(NC(=O)c2ccnc(N)c2)cc(C(=O)Nc2cccc(C(F)(F)F)c2)c1,-261*,13,15
C=CCOc1c(Cl)cc(CNc2ccc(N(C)C)cc2)cc1OC,64,.,.
SMILES,Apaf-1 act,Rh110 act interf,Apaf-1 act conf2
CC(Cc1cccc(C(F)(F)F)c1)NCCOC(=O)c1ccccc1 (centres undefined),23,.,.
CCN1CCN(c2ccc(S(=O)(=O)N3CCCCC3)cc2NC(=O)COc2ccc(Cl)c(C)c2)CC1,45,.,.
C#CCOCCOCCOCCNc1nc(N2CCN(C(=O)CCCCCCCCCCNC(=O)[C@H](CCCCN)n3cc(C[C@@H](C)CC)nn3)CC2)nc(N2CCN(C(=O)CCCCCCCCCCNC(=O)[C@@H]([C@H](C)O)n3cc(C)nn3)CC2)n1,58,.,.
CN(C)S(=O)(=O)N1CCCN(S(=O)(=O)N(C)C)CC1,-313*,0,14
C[C@@H]1[C@H]2[C@@H]3CC[C@@H](C3)[C@H]2CN[C@H]1c1cn(Cc2ccccc2)c2ccccc12,62,.,.
CCN(CC(=O)Nc1ccc(OC)cc1)C(=O)C1CCN(C(=O)c2ccc(Cl)cc2)CC1,58,.,.
O=C(NC(=S)Nc1ccc(CN2CCCCC2)cc1)c1cccc(OCc2ccccc2)c1,43,.,.
Cc1nn(CC(=O)N2CCc3ccccc32)c(C)c1S(=O)(=O)NC(C)(C)C,-57*,17,10
COc1ccc(CC(=O)N(Cc2ccccc2)c2ccc(C)cc2)cc1S(=O)(=O)N1CCOCC1,43,.,.
C=CCC[C@@H](Cc1ccc(F)cc1)C(=O)OC[C@H]1CCCN1C(=O)[C@@H](CC=C)CC(=O)N[C@H](CO)Cc1ccccc1,40,.,.
COc1ccc(N2C(=O)CC(N(CCc3ccc(OC)c(OC)c3)C(=S)Nc3ccccc3)C2=O)cc1 (centres undefined),-41*,-4,16
CN1CCN(c2cc3c(c4c2[nH]c2ccccc24)C(=O)CC(C)(C)C3)CC1,50,.,.
COc1ccc(-c2cc(=O)n(-c3ccc([N+](=O)[O-])cc3)[nH]2)cc1,65,.,.
CS(=O)(=O)N(CC(=O)N1CCN(c2ccccc2)CC1)c1ccccc1Cl,-164*,4,11
COc1cc2sc3cc(NCC[C@@H]4CCCN4C)ccc3c(=O)c2cc1OC,55,.,.
COc1ccc(C2=Nn3c(nnc3-c3ccccc3F)SC2)cc1OC1CCCC1,47,.,.
CN(C)c1ccc(C(=S)N2CCCCC2)cc1,-335*,-3,2
O=C(COc1ccccc1)NCC(=O)NC1CCCCC1,-40*,3,9
CCOC(=O)N1CCN(C(=O)c2cccc(S(=O)(=O)Nc3ccc(OC)cc3)c2)CC1,51,.,.
Cc1ccccc1Cn1cc(/C=N/n2cnnc2)c2ccccc21,-57*,1,11
O=C(NCCCn1ccnc1)c1cc(Cl)cc(Cl)c1,-106*,-38,7
CC[n+]1c(/C=C/N(C)c2ccccc2)n(-c2ccccc2)c2ccc(-c3nc4ccccc4s3)cc21,82,.,.
O=[N+]([O-])c1cc([N+](=O)[O-])c2nonc2c1Nc1ccc(O)cc1,74,.,.
Cc1ccc(NC(=O)CC(C)N2CCCC2)cc1 (centres undefined),-79*,10,13
Cc1noc(NS(=O)(=O)c2ccc(NC(=O)NC(C)(C(F)(F)F)C(F)(F)F)cc2)c1C,-232*,4,14
SMILES,Apaf-1 act,Rh110 act interf,Apaf-1 act conf2
COc1ccc(OC)c(S(=O)(=O)Oc2ccc(N)c3ccccc23)c1,69,.,.
NC(=O)CC1Nc2cccc3cccc(c23)NC1=O (centres undefined),98,.,.
COc1cc(C2Nc3cccc4cccc(c34)N2)cc(OC)c1OC(C)=O,41,.,.
CCC(C)(C)c1ccc(OCCCC[n+]2ccc(C)cc2)c(C(C)(C)CC)c1,48,.,.
Cc1ccc(Oc2nsnc2N2CCOCC2)cc1,-106*,4,13
CC(Nc1cccc2ccccc12)C(=O)N/N=C/c1ccccn1 (centres undefined),95,.,.
Cc1c(C(=O)OCC(=O)Nc2c(C)n(C)n(-c3ccccc3)c2=O)cccc1[N+](=O)[O-],-93*,5,12
C#CCOCCOCCOCCNc1nc(N2CCN(C(=O)CCCCCCCCCCNC(=O)[C@H](CCCCN)n3cc(CCO)nn3)CC2)nc(N2CCN(C(=O)CCCCCCCCCCNC(=O)[C@H](CCCCN)n3cc(CCCC(=O)O)nn3)CC2)n1,59,.,.
Cc1ccc(/C=N/NC(=O)C(C)NC(=O)c2ccccc2)cc1 (centres undefined),41,.,.
CCCCCCCCCCCCCCCC[n+]1ccc(/C=N/O)cc1,80,.,.
COC(=O)c1[nH]c(=O)c2ccccc2c1O,91,.,.
